Published values of several laboratories.
Target: Serine/threonine-protein kinase 33 (STK33, Homo sapiens, UniProt Q9BYT3)

Compound	effect on	mode	technique	concentration	endpoint	value
O=C(Nc1cnn(-c2csc(C(=O)NC3COC3)c2)c1)Nc1c(F)cccc1Cl	enzyme activity	inhibitor		5 µM	remaining activity	81.8%
COc1cc(Nc2cnc(C#N)c(O[C@H](C)CN(C)C)n2)ncc1-c1cnn(C)c1	enzyme activity	inhibitor	radiometric	1 µM	remaining activity	59%
CCS(=O)(=O)c1cc2cc(C[C@@](O)(CC(C)(C)c3ccc(F)cc3C(N)=O)C(F)(F)F)[nH]c2cn1	cell-free assay		competition with immobilised ligand	1 µM	remaining binding	91%
O=C(Nc1cnn(-c2csc(C(=O)NC3COC3)c2)c1)Nc1ccccc1Cl	enzyme activity	inhibitor		5 µM	remaining activity	99.3%
Cc1nccc(COC(=O)N2C[C@@H]3[C@@H](CNC(=O)c4ccc5[nH]nnc5c4)[C@@H]3C2)n1	cell-free assay		competition with immobilised ligand	1 µM	remaining binding	93%
Cn1cncc1C1=CN(c2ncnc3[nH]cnc23)CCS1	enzyme activity	inhibitor	radiometric	50 nM	inhibition	23.6%
Cc1ccc(C(=O)Nc2ccc(CN3CCN(C)CC3)c(C(F)(F)F)c2)cc1C#Cc1cnc2cccnn12	enzyme activity	inhibitor		23.5 nM	remaining activity	96%
CCCOc1ccc(OC)c(F)c1C(=O)c1ccc(C(=O)N[C@@H]2CNC[C@H]2NC(=O)c2ccc3[nH]ncc3c2)cc1	enzyme activity	inhibitor		10 µM	remaining activity	7%
Cc1cc(NC(=O)c2cccc3cc(-c4cccc5[nH]nc(N)c45)ccc23)ccc1F	enzyme activity	inhibitor		0.1 µM	activity vs control	126%
Cn1nc(C(=O)NCc2ccc(C(=O)O)cc2)cc1-c1ccc2[nH]ccc2c1	cell-free assay		competition with immobilised ligand	0.1 µM	remaining binding	87%
Cn1cnc(Br)c1C1=CN(c2ncnc3[nH]cnc23)CCS1	enzyme activity	inhibitor	radiometric	50 nM	inhibition	35.8%
FC(F)(F)Oc1cccc(-c2cnc3ccc(-c4ccncc4)nn23)c1	enzyme activity	inhibitor	radiometric	5 µM	activity vs control	100%
Cc1ccc(Nc2nccc(N(C)c3ccc4c(C)n(C)nc4c3)n2)cc1S(N)(=O)=O	enzyme activity	inhibitor		0.3 µM	inhibition	-2%
CCCS(=O)(=O)Nc1ccc(F)c(C(=O)c2c[nH]c3ncc(-c4ccc(Cl)cc4)cc23)c1F	enzyme activity	inhibitor		1 µM	inhibition	< 10%
Cc1cnc(NC2CCOCC2)nc1-n1cnc(C(=O)NC(CN)c2cc(F)cc(Cl)c2)c1 (stereo not shown)	enzyme activity	inhibitor	radiometric	1 µM	remaining activity	71%
Cn1cc(Cl)c2c(Oc3c(F)cc(Nc4cc(Cl)nc(N)n4)cc3F)ccnc21	cell-free assay		competition with immobilised ligand	0.1 µM	remaining binding	100%
CC(C)c1ccc(NC(=O)c2cccs2)c(-c2nc3ccccc3[nH]c2=O)c1	enzyme activity	inhibitor		1 µM	activity vs control	39%
COc1cc(Cl)c(C(=O)N[C@@H](CN[C@H]2CC[C@@H](N)CC2)Cc2ccc(C#N)cc2)cc1-c1ccc(CN[C@H](C)c2ccc(C)cc2)o1	enzyme activity	inhibitor		1 µM	remaining activity	99%
CCCCN(CCCC)C(=O)CN1C[C@H](c2cc(OC)c3c(c2)OCO3)[C@@H](C(=O)O)[C@@H]1CC(C)(C)CCC	cell-free assay		competition with immobilised ligand	1 µM	remaining binding	100%
